Key:
[1] = biological target: T1, Complement C1r subcomponent (Homo sapiens, UniProt P00736)
T1 sequence (P00736 whole entry): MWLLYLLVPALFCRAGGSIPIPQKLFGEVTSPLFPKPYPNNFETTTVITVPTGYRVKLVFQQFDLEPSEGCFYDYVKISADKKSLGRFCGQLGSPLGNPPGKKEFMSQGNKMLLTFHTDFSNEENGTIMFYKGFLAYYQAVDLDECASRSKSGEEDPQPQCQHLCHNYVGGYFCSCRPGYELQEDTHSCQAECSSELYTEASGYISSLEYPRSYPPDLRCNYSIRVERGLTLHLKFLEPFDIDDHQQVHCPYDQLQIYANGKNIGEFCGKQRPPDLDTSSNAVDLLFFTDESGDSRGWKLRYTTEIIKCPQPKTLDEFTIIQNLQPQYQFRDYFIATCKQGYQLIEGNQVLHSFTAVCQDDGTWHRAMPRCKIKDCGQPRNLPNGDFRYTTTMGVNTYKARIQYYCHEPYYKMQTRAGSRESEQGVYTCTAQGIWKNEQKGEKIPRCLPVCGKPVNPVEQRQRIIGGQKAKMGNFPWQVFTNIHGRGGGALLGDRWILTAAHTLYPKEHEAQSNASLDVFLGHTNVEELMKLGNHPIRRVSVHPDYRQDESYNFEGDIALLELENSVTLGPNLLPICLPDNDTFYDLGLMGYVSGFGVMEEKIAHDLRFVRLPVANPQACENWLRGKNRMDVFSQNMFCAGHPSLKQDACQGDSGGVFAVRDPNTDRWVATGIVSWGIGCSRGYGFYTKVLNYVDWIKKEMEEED

[2] = biological target: T1, Complement C1r subcomponent; assay: 50% inhibition of human C1r serine protease after 60 mins using Cbz-Gly-Arg-S-Bzl as substrate
Method in brief: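 Compound (DMSO) preincubated 60 min at room temperature in 150 mM Tris pH 7.5, then substrate (1.5 mM stock Cbz-Gly-Arg-S-Bzl in DMSO/H2O 3:7), DTNB (0.75 mM stock) and purified human C1r (20 μg/mL stock, 10 mM Tris pH 7.4) added. Read kinetically at 405 nm after 30 s; no-enzyme background wells; triplicates per concentration; IC50 reported.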

[3] = biological target: T2, Serine protease 1 (Bos taurus, UniProt P00760); assay: Concentration of compound required to inhibit 50% trypsin derived from bovine pancreas
T2 sequence (P00760 whole entry): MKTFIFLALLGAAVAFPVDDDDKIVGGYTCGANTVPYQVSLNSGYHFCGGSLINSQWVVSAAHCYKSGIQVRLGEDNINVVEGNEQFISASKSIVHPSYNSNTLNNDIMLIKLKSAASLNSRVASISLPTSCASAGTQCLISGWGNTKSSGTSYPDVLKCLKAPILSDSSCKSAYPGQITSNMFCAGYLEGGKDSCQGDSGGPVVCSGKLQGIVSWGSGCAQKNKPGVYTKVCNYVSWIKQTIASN
Method in brief: (§1)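 Bovine pancreatic trypsin (1.25 μg) with casein 0.5 mg/mL, 20 mM dithiothreitol, 50 mM Tris-HCl pH 7.4, at various inhibitor concentrations; 60 min, 25 °C caseinolysis, colorimetric development, absorbance 595 nm. IC50 from percent inhibition versus log [inhibitor]; mean of two to four determinations, ranges within 20%.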

[4] = The compound was examined in a functional assay using erythrocyte hemolysis as a functional end point of complement inhibition.; parameters: species or system Ovis aries; concentration or dose not given beside the values
Method in brief: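 Compound added to standardized antibody-sensitized sheep erythrocyte suspension (commercial complement kit), incubated 60 min at 25 °C, centrifuged; supernatant absorbance read at 405 nm. Expressed as percent of control at 200 μM.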

[5] = biological target: T2, Serine protease 1; assay: The compound was evaluated to inhibit trypsin and is expressed in IC50 (The concentration required to inhibit 50% of the enzyme).
Method in brief: as §1

Row | Compound | IC50 [1] [µM] | IC50 [2] [µM] | other results
1 | O=c1oc(NCCc2ccccc2I)nc2ccccc12 | > 62.5 | – | –
2 | COc1cc2nc(Nc3ccccc3I)oc(=O)c2cc1OC | 47 | 47 | –
3 | O=c1oc(Nc2ccccc2OC(F)(F)F)nc2ccccc12 | – | > 62.5 | –
4 | O=c1oc(Nc2ccccc2I)nc2cc(C(F)(F)F)ccc12 | – | 4 | IC50 [3]: > 100 µM; Hemolysis (% of control) [4]: 146%
5 | Cc1ccc2nc(Nc3ccccc3I)oc(=O)c2c1 | > 62.5 | – | –
6 | O=c1oc(-c2ccccc2I)nc2ccccc12 | – | – | IC50 [3]: 15.3 µM; Hemolysis (% of control) [4]: 61%
7 | O=c1oc(Nc2ccccc2I)nc2cc(C3CCCCC3)ccc12 | > 62.5 | – | –
8 | Cc1ccccc1Nc1nc2ccccc2c(=O)o1 | – | 38 | –
9 | O=c1oc(Nc2c(Cl)cccc2Cl)nc2cc(C(F)(F)F)ccc12 | 1.5 | 4.2 | IC50 [3]: 87.1 µM; Hemolysis (% of control) [4]: 120%
10 | CNc1nc2ccccc2c(=O)o1 | > 62.5 | – | –
11 | O=c1oc(Nc2ccccc2I)nc2cc(F)c(F)cc12 | – | > 62.5 | –
12 | Cc1cccc2nc(NC(C)C)oc(=O)c12 | > 62.5 | – | –
13 | COc1ccc2nc(Nc3ccccc3I)oc(=O)c2c1 | – | > 62.5 | –
14 | CN(c1nc2ccccc2c(=O)o1)c1ccccc1I | – | 16.6 | IC50 [3]: 4.5 µM; Hemolysis (% of control) [4]: 72%
15 | O=c1oc(Nc2ccccc2I)nc2cc3ccccc3cc12 | 0.2 | 16.6 | –
16 | O=c1oc(NCc2ccccc2I)nc2ccccc12 | > 62.6 | – | –
17 | Nc1nc2ccccc2c(=O)o1 | > 62.5 | – | –
18 | Cc1cccc(C)c1Nc1nc2ccccc2c(=O)o1 | > 62.5 | – | –
19 | O=c1oc(Nc2ccccc2Br)nc2ccccc12 | – | 15.2 | IC50 [3]: > 100 µM
20 | CSc1ccccc1Nc1nc2ccccc2c(=O)o1 | > 62.5 | – | –
21 | CCN(c1nc2ccccc2c(=O)o1)c1ccccc1I | > 62.5 | – | –
22 | Cc1cccc2nc(Nc3ccccc3I)oc(=O)c12 | > 62.5 | – | –
23 | O=c1oc(Nc2ccccc2I)nc2ccccc12 | – | 14.7 | –
24 | O=c1oc(Nc2ccccc2I)nc2cccc(Cl)c12 | – | > 62.5 | –
25 | N=C(N)c1ccc2cc(OC(=O)c3ccc(N=C(N)N)cc3)ccc2c1 [NAFAMOSTAT] | – | – | IC50 [5]: 0.017 µM

Second part, led by results:

Row | IC50 [1] [µM] | IC50 [2] [µM] | Compound | other results
26 | – | 8 | O=c1oc(Nc2ccccc2Cl)nc2ccccc12 | –
27 | 0.8 | 7.8 | O=c1oc(Nc2ccccc2I)nc2cc([N+](=O)[O-])ccc12 | IC50 [3]: > 100 µM; Hemolysis (% of control) [4]: 126%
28 | – | 0.9 | Cc1ccc2c(=O)oc(Nc3ccccc3Cl)nc2c1 | –
29 | – | > 62.5 | O=c1oc(Nc2ccccc2I)nc2ccc(Cl)cc12 | –
30 | – | 1.5 | Cc1ccc2c(=O)oc(Nc3ccccc3I)nc2c1 | IC50 [3]: > 100 µM; Hemolysis (% of control) [4]: 114%
31 | 0.9 | 0.9 | O=c1oc(Nc2c(Cl)cccc2Cl)nc2ccccc12 | –
32 | > 62.5 | – | CN(C)c1ccc2c(=O)oc(Nc3ccccc3I)nc2c1 | –
33 | > 62.5 | – | COc1ccc2c(=O)oc(Nc3ccccc3I)nc2c1 | –
34 | > 62.5 | – | CC(C)c1ccc2c(=O)oc(Nc3ccccc3I)nc2c1 | –
35 | – | 0.9 | O=c1oc(Nc2ccccc2I)nc2cc(Cl)ccc12 | –
36 | 1.7 | 2.8 | O=c1oc(Nc2ccccc2I)nc2cc(F)ccc12 | IC50 [3]: > 100 µM
37 | – | > 62.5 | O=c1oc(Nc2ccccc2Cl)nc2cc([N+](=O)[O-])ccc12 | –
38 | – | > 62.5 | O=c1oc(Nc2ccccc2I)nc2cc(Cl)c(Cl)cc12 | –
39 | – | 0.9 | O=c1oc(Nc2c(Cl)cccc2Cl)nc2cc(Cl)ccc12 | –
40 | – | > 62.5 | O=c1oc(Nc2ccccc2Cl)nc2cc(Cl)c(Cl)cc12 | –
41 | > 62.5 | – | O=c1oc(Nc2ccccc2I)nc2cc(Cl)cc(Cl)c12 | –
42 | 0.8 | 0.8 | O=c1oc(Nc2ccccc2Cl)nc2cc(Cl)ccc12 | IC50 [3]: > 100 µM; Hemolysis (% of control) [4]: 138%
43 | 2 | 2 | O=c1oc(Nc2cc(Cl)ccc2Cl)nc2ccccc12 | IC50 [3]: > 100 µM; Hemolysis (% of control) [4]: 131%
